One may read the IC50 as the point on the concentration scale where inhibition reaches its midpoint.

A short description of data set [1]: NOS related cytotoxicity, SRB viability of RAW 264.7. The note with it: mouse, RAW 264.7 macrophages. It is filed as cell-based, murine. The procedure, abridged: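 RAW 264.7 macrophages were maintained in high-glucose DMEM with 10% FBS and penicillin/streptomycin/[…] at 37 °C in humidified 5% CO2. The test compound's effect on their viability was measured by sulforhodamine B colorimetric staining, run alongside the LPS-stimulated nitrite assay.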

Data set [2] deals with LPS-induced nitric oxide production in RAW 264.7 macrophages. Description: Anti-inflammatory. It is filed as cell-based, murine. As to conditions: Mus musculus, RAW264.7, 24 h, read-out: NOS-IC50 value. The procedure, abridged:
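Cells (2 x 10^5/well) were exposed to test compound (5-200 μg/mL) plus LPS 10 μg/mL for 24 h. Medium was mixed 1:1 with Griess reagent (1% sulfanilamide in 5% phosphoric acid; 0.1% naphthylethylenediamine-HCl) for 10 min at RT. A550 was read and nitrite taken from a sodium nitrite standard curve.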

Data set [3] can be described thus: Glycation related cytotoxicity: test compound only, no MGO. Format: cell-based, murine. The note with it: mouse, RAW 264.7 macrophages.
A short description of data set [4]: Selective cytotoxicity SRB assay, periodontal fibroblasts. It is filed as cell-based. As to conditions: human, primary periodontal ligament fibroblasts (PDL), noncancerous. A digest of the protocol:
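Primary human periodontal fibroblasts served as a noncancerous counter-screen for selective cytotoxicity. […] Assays were run in triplicate and reported as mean ± SD (n=3).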
(In general: The SRB assay estimates cell density from bound dye.)

The target of data set [5] is T1, Crude porcine PL type II (pancreatic lipase) (Sus scrofa, UniProt P00591).
T1 sequence (P00591 1-450): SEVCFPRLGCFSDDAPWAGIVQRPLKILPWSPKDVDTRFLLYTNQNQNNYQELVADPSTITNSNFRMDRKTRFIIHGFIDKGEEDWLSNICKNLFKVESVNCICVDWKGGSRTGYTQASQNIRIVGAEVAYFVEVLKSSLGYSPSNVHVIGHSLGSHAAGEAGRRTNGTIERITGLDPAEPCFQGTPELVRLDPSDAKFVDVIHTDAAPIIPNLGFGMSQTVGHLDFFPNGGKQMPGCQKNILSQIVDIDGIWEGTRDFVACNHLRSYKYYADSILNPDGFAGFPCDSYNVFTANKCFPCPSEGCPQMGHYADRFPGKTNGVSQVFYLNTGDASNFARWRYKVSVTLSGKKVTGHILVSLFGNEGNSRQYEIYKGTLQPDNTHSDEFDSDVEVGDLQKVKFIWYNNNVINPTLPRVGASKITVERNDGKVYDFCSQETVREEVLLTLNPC
Briefly: In vitro PL activity spectrophotometric assay. It is filed as biochemical. As to conditions: PL-IC50 value, p-NPB substrate, 37 °C.

Data set [6] concerns Methylglyoxal induced cytotoxicity in RAW264.7 murine macrophages. Description: Antiglycation determination via methylglyoxal induced cytotoxicity. The note with it: RAW264.7, MGO 300 µM, 48 hr, SRB. Format: cell-based.
Data set [7] concerns RAW 264.7 murine macrophages. Briefly: Glycation related cytotoxicity: test compound only, no MGO. Format: cell-based. The note with it: RAW264.7, in absence of MGO, 48 hr, SRB.

“And” between values parts separate entries of the source, which are not always exact repeats. Equal values may be shown once. Where only a bound is given, the exact number is not on record here.

Turning to `COc1ccc2c(c1)c(CC(=O)O)c(C)n2C(=O)c1ccc(Cl)cc1` [Indomethacin, reference compound], the IC50 at 24 h in data set [1] is > 200 µg/mL. Besides, the IC50 in data set [2] was 212 µM and 75.9 µg/mL.
On to `CCc1ccc(Nc2c(F)cc3c(=O)c(C(=O)O)cn(C4CC4)c3c2N)cc1` [4a, 8-amino-1-cyclopropyl-7-(4-ethyl-phenylamino)-6-fluoro-4-oxo-1,4-dihydro-quinoline-3-carboxylic acid], for which, in data set [3], the IC50 at 48 h was 3.05 µM and 1.2 µg/mL. In addition, the IC50 at 24 h in data set [1] was > 200 µg/mL. For the same compound, the half-inhibitory concentration (IC50) was 60 µM and 22.9 µg/mL in data set [2]; 22.3 µM and 23.9 µM in data set [5]. The IC50 at 72 h in data set [4] was 37.1 µM and 14.2 µg/mL.
For `CCc1ccc(-n2nnc3c4c(cc(F)c32)c(=O)c(C(=O)O)cn4C2CC2)cc1` [5a, 9-cyclopropyl-3-(4-ethyl-phenyl)-4-fluoro-6-oxo-6,9-dihydro-3H-[1,2,3]triazolo[4,5-h]quinoline-7-carboxylic acid], the IC50 at 48 h in data set [3] was 84.1 µM and 33 µg/mL. The IC50 at 24 h in data set [1] is > 200 µg/mL. Also, the IC50 in data set [2] was 51.5 µM and 20.2 µg/mL; in data set [5], 95.5 µM and 95.6 µM. Besides, the IC50 at 72 h in data set [4] is 155 µM and 60.8 µg/mL.
Take `CCCCc1ccc(-n2nnc3c4c(cc(F)c32)c(=O)c(C(=O)O)cn4C2CC2)cc1` [5b, 3-(4-butyl-phenyl)-9-cyclopropyl-4-fluoro-6-oxo-6,9-dihydro-3H-[1,2,3]triazolo[4,5-h]quinoline-7-carboxylic acid]: the 50% inhibitory concentration (IC50) at 48 h in data set [3] is 161 µM and 67.7 µg/mL. In data set [1], the IC50 at 24 h is > 200 µg/mL. The IC50 is 98.8 µM and 41.5 µg/mL in data set [2]; 88.6 µM and 88.7 µM in data set [5]. Further, in data set [4], the IC50 at 72 h is 42.5 µM and 17.9 µg/mL.
Turning to `N=C(N)NN` [Aminogaunidine, Aminoguanidine, reference compound], the Glycation-IC50 value result in data set [6] is “(0.34±0.0 µg/mL)”. Besides, the values for the IC50 in data set [6] (read-out: Glycation-IC50 value) and in data set [7] (read-out: Glycation related Cytotox.-IC50 value) were 3.1 ± 0.35 µM and 5390 ± 1350 µM, respectively. Besides, in data set [7], the “Glycation related Cytotox.-IC50 value” is on record as “(596.62±148.8 µg/mL )”.
Consider `CCc1ccc(Nc2c(F)cc3c(=O)c(C(=O)O)cn(C4CC4)c3c2[N+](=O)[O-])cc1` [3a, 1-cyclopropyl-7-(4-ethyl-phenylamino)-6-fluoro-8-nitro-4-oxo-1,4-dihydro-quinoline-3-carboxylic acid], for which the IC50 at 48 h in data set [3] is 437 µM and 180 µg/mL. Further, in data set [1], the IC50 at 24 h is > 200 µg/mL. Moreover, the IC50 is 309 µM and 127 µg/mL in data set [2]; 21.6 µM in data set [5]. In addition, the IC50 at 72 h in data set [4] was 437 µM and 180 µg/mL.
Turning to `CCCCc1ccc(Nc2c(F)cc3c(=O)c(C(=O)O)cn(C4CC4)c3c2[N+](=O)[O-])cc1` [3b, 7-(4-butyl-phenylamino)-1-cyclopropyl-6-fluoro-8-nitro-4-oxo-1,4-dihydro-quinoline-3-carboxylic acid], the IC50 at 24 h in data set [1] is 144 µg/mL and 327 µM. The IC50 in data set [2] was 10.5 µg/mL and 23.8 µM; in data set [5], 23.1 µM and 23.2 µM. For the same compound, in data set [4], the IC50 at 72 h was 416 µM and 183 µg/mL.
With `CCCCc1ccc(Nc2c(F)cc3c(=O)c(C(=O)O)cn(C4CC4)c3c2N)cc1` [4b, 8-amino-7-(4-butyl-phenylamino)-1-cyclopropyl-6-fluoro-4-oxo-1,4-dihydro-quinoline-3-carboxylic acid], the IC50 at 48 h in data set [3] is 8.51 µM and 3.5 µg/mL. Besides, the IC50 at 24 h in data set [1] is > 200 µg/mL. Further, the IC50 was 29.8 µM and 12.2 µg/mL in data set [2]; 74.7 µM and 69.6 µM in data set [5]. Besides, the IC50 at 72 h in data set [4] is 407 µM and 167 µg/mL.

These data come from publication PMC6852796 (Asian Pacific Journal of Cancer Prevention : APJCP, 2019).
